The values that follow come from ChEMBL document CHEMBL4364279, “Design, synthesis, in-silico and biological evaluation of novel chalcone-O-carbamate derivatives as multifunctional agents for the treatment of Alzheimer's disease” (Eur J Med Chem, 2019).

For data set [1], the target named is Acetylcholinesterase (AChE) (Electrophorus electricus, UniProt O42275). As to the kind of experiment: Inhibition of electric eel AChE at 25 uM using acetylthiocholine iodide as substrate incubated for 15 mins by Ellman's method relative to control. Particulars: electric eel acetylcholinesterase (isolated enzyme), probe acetylthiocholine iodide.
For data set [2], the target named is Cholinesterase (Equus caballus) (UniProt P81908). The experiment in a line: Reversible inhibition of equine serum BuChE assessed as enzyme activity at 0.1 times IC50 using butyrylthiocholine iodide as substrate by Ellman's method relative to control. More on the design: scale not given: the % may be the effect or the level left. An outline of the steps: (§1)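 Reversibility tested by recovery of equine serum BuChE activity after dilution of inhibitor, with activity monitored over time up to 240 min by the Ellman method (DTNB read at 412 nm). Activity expressed relative to untreated control. Three independent experiments.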
On the technique in general: Ellman's reagent forms a yellow product with free thiols.

Data set [3] shares this target. As to the kind of experiment: Reversible inhibition of equine serum BuChE assessed as enzyme activity at 0.1 times IC50 using butyrylthiocholine iodide as substrate measured at 120 mins by Ellman's method relative to control. Set-up: scale not given: the % may be the effect or the level left. A digest of the protocol: as §1
Data set [4] shares this target. As to the kind of experiment: Reversible inhibition of equine serum BuChE assessed as enzyme activity at IC50 using butyrylthiocholine iodide as substrate by Ellman's method relative to control. More on the design: scale not given: the % may be the effect or the level left.
Data set [5] can be described thus: Antioxidant activity assessed as trolox equivalents of AAPH radical scavenging activity preincubated for 15 mins followed by AAPH addition and measured every minute for 90 mins by ORAC-FL assay. The data set is classed as functional.
In data set [6] the target is T1, Amine oxidase [flavin-containing] B (Homo sapiens, UniProt P27338).
T1 sequence (P27338 whole entry): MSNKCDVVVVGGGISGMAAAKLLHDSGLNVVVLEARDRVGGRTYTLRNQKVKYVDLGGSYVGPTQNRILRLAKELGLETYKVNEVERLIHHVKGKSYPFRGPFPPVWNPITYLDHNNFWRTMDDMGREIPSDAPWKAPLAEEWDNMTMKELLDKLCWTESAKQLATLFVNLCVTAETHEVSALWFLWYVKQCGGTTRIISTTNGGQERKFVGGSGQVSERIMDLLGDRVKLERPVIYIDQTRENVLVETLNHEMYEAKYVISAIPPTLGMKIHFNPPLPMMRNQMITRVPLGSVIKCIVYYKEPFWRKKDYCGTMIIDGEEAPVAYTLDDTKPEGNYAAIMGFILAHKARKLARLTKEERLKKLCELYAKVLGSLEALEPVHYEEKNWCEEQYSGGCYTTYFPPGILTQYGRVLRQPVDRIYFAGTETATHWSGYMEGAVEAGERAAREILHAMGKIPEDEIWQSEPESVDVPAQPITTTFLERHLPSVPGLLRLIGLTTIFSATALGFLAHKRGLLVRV
The experiment in a line: biochemical. The data set is classed as cell-based.

For data set [7], the target named is T2, Amine oxidase [flavin-containing] A (Homo sapiens, UniProt P21397).
T2 sequence (P21397 whole entry): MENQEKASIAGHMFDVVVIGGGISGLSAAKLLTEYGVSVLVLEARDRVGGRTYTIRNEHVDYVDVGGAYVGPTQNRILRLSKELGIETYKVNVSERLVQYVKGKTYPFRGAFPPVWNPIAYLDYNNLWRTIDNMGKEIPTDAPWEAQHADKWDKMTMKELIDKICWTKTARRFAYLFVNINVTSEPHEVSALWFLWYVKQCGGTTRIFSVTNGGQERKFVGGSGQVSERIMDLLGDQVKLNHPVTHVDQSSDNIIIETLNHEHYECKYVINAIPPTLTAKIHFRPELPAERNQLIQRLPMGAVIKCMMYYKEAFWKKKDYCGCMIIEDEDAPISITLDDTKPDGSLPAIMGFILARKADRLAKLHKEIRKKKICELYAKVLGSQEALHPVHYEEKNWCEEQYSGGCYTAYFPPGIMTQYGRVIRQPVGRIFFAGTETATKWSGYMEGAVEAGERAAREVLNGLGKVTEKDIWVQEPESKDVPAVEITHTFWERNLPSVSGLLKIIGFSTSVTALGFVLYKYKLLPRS
As to the kind of experiment: Inhibition of recombinant human MAO-A expressed in baculovirus infected BTI insect cells at 12.5 uM using kynuramine as substrate measured after 30 mins by fluorescence based assay relative to control. Particulars: 0.5 h.

Data set [8] addresses Amyloid-beta precursor protein (Homo sapiens) (UniProt P05067). The experiment in a line: Inhibition of self-induced amyloid beta (1 to 42) (unknown origin) aggregation at 25 uM after 24 hrs by thioflavin-T based fluorescence assay relative to control.
The nature of data set [9]: Disaggregation of Cu2+ induced preformed fibrils of amyloid beta (1 to 42) (unknown origin) at 25 uM preincubated with Cu2+ for 24 hrs followed by compound addition and measured after 24 hrs by thioflavin-T based fluorescence assay relative to control. A digest of the protocol:
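Aβ1-42 (25 µM) and Cu2+ (25 µM) preincubated at 37 °C for 24 h, then compound (25 µM) added and incubated a further 24 h at 37 °C. ThT (5 µM in 50 mM glycine-NaOH, pH 8.5) added; fluorescence at ex 446/em 490 nm, background subtracted, % vs no-compound control. Three independent experiments.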

A short description of data set [10]: Metal chelating activity of the compound assessed as formation of Al3+-compound complex by measuring red shift in maximum absorption at 37.5 uM after 30 mins by UV-vis absorption spectra analysis (reference value: 359 nanometer). An outline of the steps: (§2)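 Metal binding examined by plate-reader absorbance scan using CuCl2, ZnCl2, AlCl3, FeSO4, CuCl and Fe(NO3)3 as metal sources.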

The nature of data set [11]: Metal chelating activity of the compound assessed as formation of Zn2+-compound complex at 37.5 uM after 30 mins by UV-vis absorption spectra analysis. An outline of the steps:
as §2

Data set [12] deals with PC-12. The experiment in a line: Neuroprotective activity against H2O2-induced cell death in rat PC12 cells assessed as cell viability at 10 uM pretreated for 2 hrs followed by H2O2 addition measured after 30 mins by MTT assay (reference value: 49.6%). The format is functional. Particulars: read-out: Activity.
Data set [13] deals with PC-12. As to the kind of experiment: Neuroprotective activity against H2O2-induced cell death in rat PC12 cells assessed as cell viability at 1 uM pretreated for 2 hrs followed by H2O2 addition measured after 30 mins by MTT assay (reference value: 49.6%). Particulars: read-out: Activity. The format is functional. Background: Tetrazolium dyes change colour on reduction, which living cells bring about.

A short description of data set [14]: Toxicity in Kunming mouse assessed as abnormal behavior at 20 to 500 mg/kg measured up to 14 days. The note with it: in vivo, 336 h. The format is organism-based.
A short description of data set [15]: Toxicity in Kunming mouse assessed as mortality at 20 to 500 mg/kg measured up to 14 days. The format is organism-based. The note with it: in vivo, 336 h.
Data set [16] has as its system Mus musculus. The experiment in a line: Effect on total arm entries in Kunming mouse model of scopolamine-induced cognitive impairment in at 2.6 to 23.4 mg/kg, ig pretreated for 30 min followed by scopolamine challenge and measured after 30 mins by Y-maze test. The data set is classed as ADME, organism-based. Particulars: in vivo, po, 0.5 h.
Data set [17] relates to Mus musculus. The experiment in a line: Reversal of scopolamine-induced memory cognitive memory impairment in Kunming mouse assessed as change in spontaneous alteration behavior at 7.8 mg/kg, ig pretreated for 30 mins followed by scopolamine challenge and after 30 mins by Y-maze test (reference value: 45.6%). The format is functional.
Data set [18] relates to Mus musculus. The experiment in a line: Reversal of scopolamine-induced memory cognitive memory impairment in Kunming mouse assessed as increase in spontaneous alteration behavior at 2.6 mg/kg, ig pretreated for 30 mins followed by scopolamine challenge and after 30 mins by Y-maze test. The data set is classed as functional, organism-based.
A short description of data set [19]: in vitro. Particulars: PAMPA, pH 7.4.

pIC50: −log10 of the molar value. Active and inactive are the calls of the source. No cut-off for these calls is given here.

Sequence of Cholinesterase (Equus caballus) (P81908 whole entry): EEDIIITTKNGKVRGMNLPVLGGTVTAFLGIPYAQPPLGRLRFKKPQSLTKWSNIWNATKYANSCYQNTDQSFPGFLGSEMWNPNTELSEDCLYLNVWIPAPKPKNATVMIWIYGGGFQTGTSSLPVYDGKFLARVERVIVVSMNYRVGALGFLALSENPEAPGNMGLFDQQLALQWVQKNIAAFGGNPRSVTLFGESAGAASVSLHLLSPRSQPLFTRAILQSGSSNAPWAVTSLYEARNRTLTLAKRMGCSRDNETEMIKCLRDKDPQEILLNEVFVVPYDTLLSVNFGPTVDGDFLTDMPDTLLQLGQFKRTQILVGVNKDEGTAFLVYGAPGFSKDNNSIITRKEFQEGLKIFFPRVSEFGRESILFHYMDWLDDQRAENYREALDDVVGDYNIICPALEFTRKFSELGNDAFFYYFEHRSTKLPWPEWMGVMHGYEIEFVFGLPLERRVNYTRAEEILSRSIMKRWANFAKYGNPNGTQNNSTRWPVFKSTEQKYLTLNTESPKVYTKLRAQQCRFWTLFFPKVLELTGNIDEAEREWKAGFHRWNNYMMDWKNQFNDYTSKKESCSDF
Sequence of Amyloid-beta precursor protein (Homo sapiens) (P05067 whole entry): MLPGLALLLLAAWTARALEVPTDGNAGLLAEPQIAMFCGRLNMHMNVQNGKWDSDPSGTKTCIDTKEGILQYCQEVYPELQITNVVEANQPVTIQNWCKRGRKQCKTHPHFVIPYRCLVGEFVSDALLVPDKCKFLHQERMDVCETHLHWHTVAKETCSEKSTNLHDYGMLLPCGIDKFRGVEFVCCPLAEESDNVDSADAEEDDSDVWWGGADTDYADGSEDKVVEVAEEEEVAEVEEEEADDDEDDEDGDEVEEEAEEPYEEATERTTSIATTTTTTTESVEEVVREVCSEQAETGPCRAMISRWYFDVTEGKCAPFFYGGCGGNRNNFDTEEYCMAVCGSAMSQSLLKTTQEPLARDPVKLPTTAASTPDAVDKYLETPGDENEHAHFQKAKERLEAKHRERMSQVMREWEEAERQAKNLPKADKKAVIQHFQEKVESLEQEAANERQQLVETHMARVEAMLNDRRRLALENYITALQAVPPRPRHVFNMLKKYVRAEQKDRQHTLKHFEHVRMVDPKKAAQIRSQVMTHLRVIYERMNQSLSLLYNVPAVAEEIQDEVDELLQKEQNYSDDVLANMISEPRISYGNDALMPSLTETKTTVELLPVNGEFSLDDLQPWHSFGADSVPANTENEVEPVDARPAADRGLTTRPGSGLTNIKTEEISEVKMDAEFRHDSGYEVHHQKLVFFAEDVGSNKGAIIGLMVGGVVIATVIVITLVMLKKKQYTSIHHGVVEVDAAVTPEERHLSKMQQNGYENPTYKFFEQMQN
Sequence of Acetylcholinesterase (AChE) (O42275 whole entry): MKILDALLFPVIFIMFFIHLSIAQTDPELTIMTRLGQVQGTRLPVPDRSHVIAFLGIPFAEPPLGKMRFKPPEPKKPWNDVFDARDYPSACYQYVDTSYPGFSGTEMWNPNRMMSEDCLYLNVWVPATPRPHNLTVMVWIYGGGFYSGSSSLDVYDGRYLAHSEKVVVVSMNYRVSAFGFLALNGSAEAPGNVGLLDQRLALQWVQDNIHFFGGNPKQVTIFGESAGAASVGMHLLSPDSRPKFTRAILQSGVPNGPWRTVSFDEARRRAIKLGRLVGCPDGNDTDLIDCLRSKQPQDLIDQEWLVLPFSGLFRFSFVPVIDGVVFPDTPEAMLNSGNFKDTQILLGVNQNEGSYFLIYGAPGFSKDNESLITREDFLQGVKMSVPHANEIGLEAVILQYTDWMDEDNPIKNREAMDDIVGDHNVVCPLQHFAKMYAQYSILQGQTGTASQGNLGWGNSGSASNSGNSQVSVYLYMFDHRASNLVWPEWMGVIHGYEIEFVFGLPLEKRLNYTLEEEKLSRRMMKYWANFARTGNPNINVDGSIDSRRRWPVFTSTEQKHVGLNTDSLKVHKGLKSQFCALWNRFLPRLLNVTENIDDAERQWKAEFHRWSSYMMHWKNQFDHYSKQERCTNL

As for `CCN(C)C(=O)Oc1cccc(/C=C/C(=O)c2ccccc2O)c1`, the inhibition (in general, the percentage by which the read-out fell short of the control) at 0.25 h, 25 µM in data set [1] came out at 26.2%. Further, the Activity in [2] was 50.8%; in [3], under 75.1%; in data set [4], 50.1%; in data set [5] it was 1.3 µMequiv/µM; in data set [9] it was 83.1%; in data set [10], 428 nm. The Activity result in data set [14] was “Non-Toxic”; in data set [15], “Non-Toxic”; in [16], “Non-Toxic”; in [17], 65.1%. Also, in data set [6], the pIC50 (in general, the IC50 on a negative log10 scale, so that one unit is a factor of ten) is 5.89. Besides, the inhibition at 12.5 µM in data set [7] worked out at 16.4%. In data set [8], this molecule came in with an inhibition of 63.9%. Moreover, the result in [11] was inactive. Besides, the viability at 10 µM in data set [12] worked out at 78.3%. Also, the viability at 1 µM in data set [13] came out at 62.9%. Also, in data set [18], the outcome was Active. In addition, the Papp – broadly, the rate of passage across a membrane or cell layer, normalised by area and donor concentration – at 100 ug/ml in [19] was determined as 15.7 ×10⁻⁶ cm/s.
